PP1 inh: PP1-alpha phosphatase inhibitors, primary screen, counter-screen for PP5 inhibitor project, biochemical, fluorescence, OMFP substrate, single point; Serine/threonine-protein phosphatase PP1-alpha catalytic subunit (Homo sapiens), P62136; purified PP1alpha; inhibition, % at 6.7 µM; 0.9% of 320,000 active; AID 2235, 2010;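 active = inhibition above the mean inhibition of all tested compounds plus 3 SD, computed separately for each screening campaign, cut at about 15% in these data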
Target sequence (P62136 whole entry, looked up): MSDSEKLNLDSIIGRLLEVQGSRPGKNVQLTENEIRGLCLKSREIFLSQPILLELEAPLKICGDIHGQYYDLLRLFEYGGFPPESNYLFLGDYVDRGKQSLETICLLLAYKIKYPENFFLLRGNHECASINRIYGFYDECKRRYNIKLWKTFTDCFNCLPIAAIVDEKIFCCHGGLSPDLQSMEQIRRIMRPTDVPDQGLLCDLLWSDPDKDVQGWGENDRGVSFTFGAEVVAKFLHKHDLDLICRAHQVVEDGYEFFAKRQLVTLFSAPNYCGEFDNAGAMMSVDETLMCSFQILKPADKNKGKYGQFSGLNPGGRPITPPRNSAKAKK
ZTA DNA inh: ZTA (EBV) inhibition in EBNA-1 counter-screen; P03206; 0.15% of 320,000 active; ZTA-DNA binding, fluorescence polarization; inhibition, % at 11 µM; in the data active = inhibition above about 33%
EBNA-1 inhibitor: EBNA-1 DNA-binding inhibitors, primary screen, biochemical, fluorescence polarization; AID 1950, 2009; 0.34% of 300,000 active; inhibition, % at 14.8 µM; in the data active = inhibition above about 28%
PP5 primary: PP5 phosphatase inhibitors, primary screen, biochemical, fluorescence. AID 1987, 2009. purified PP5c, OMFP substrate fluorescence. 0.18% of 320,000 active. inhibition, % at 6.7 µM;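 active = inhibition above the campaign's mean inhibition across all tested compounds plus 3 SD, cut at about 9.5% in these data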;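 also: 0% = DMSO only and 100% = 100 µM cantharidin control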
HCV core dimer: inhibitors of HCV core protein dimerization, primary screen, biochemical, TR-FRET, high-throughput; inhibition, % at 5 µM; TR-FRET GST/Flag-core106 dimerization, 1536-well; 0.33% of 300,000 active; AID 1899, 2009;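 active = inhibition above the mean of all tested compounds plus 3 SD, set per screening campaign, cut at about 45% in these data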
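Material: Tagged HCV core106 pair (GST and Flag) | Amount: GST-core106 13.5 nM, Flag-core106 17 nM | Medium: KF-containing HEPES buffer, pH 7.45, DTT, CHAPS, BSA | Reagent: Eu donor and XL665 acceptor anti-tag antibodies | Schedule: 4 h at 22.5 °C | Technique: Time-resolved FRET, ex 340 nm, em 617 and 671 nm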
Zta DNA confirm: EBV Zta binding to ZRE DNA, inhibitors, confirmation, biochemical, fluorescence polarization, triplicate. shares compounds with ZTA DNA inh. 30% of 320 active. inhibition, % at 11.1 µM;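 active = mean inhibition across triplicate runs above the hit threshold derived for the original primary screen, cut at about 33% in these data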;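 also: 0% = Zta with DMSO and 100% = wells lacking Zta protein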
EBNA1 counter: EBNA-1 DNA-binding inhibition, counter-screen for ZTA inhibitor project, biochemical, fluorescence polarization; inhibition, % at 14.8 µM; shares compounds with ZTA DNA inh; 320 tested, under 10 active; AID 2362, 2010; call rule not given here
The depositor's hits bear a star; . = no result shown; + = active, no number. A selection: hits, their analogues and other compounds. The true share with any hit is near 1.7%.

SMILES	PP1 inh	ZTA DNA inh	EBNA-1 inhibitor	PP5 primary	HCV core dimer	Zta DNA confirm	EBNA1 counter
COC/C=C/C1=CC2=CC(=O)C(C)(OC(=O)c3cnc4ccccc4n3)C(=O)C2=CO1 (stereo not given)	-3	40*	2	-2	10	21	1
O=c1[nH]c(/C=C/c2ccc(Cl)cc2Cl)c([N+](=O)[O-])c(=O)[nH]1	5	55*	16	0	40	53*	1
OC(Cn1cnnc1)c1ccccc1 (stereo not given)	-1	53*	-4	2	-2	1	-2
Cc1ccc(N(C(=O)c2cc3ccccc3oc2=O)C2C=CS(=O)(=O)C2)cc1 (stereo not given)	-2	-1	8	-2	0	.	.
COc1ccc(S(=O)(=O)/N=C2\C=C(Nc3ccc(O)cc3)C(=O)c3ccccc32)cc1	3	35*	-7	7	-22	31	-10
CN(C)CCOc1ccccc1-c1ccccc1	-1	37*	4	1	15	-12	-7
CCOC(=O)c1nn(-c2ccc(F)cc2)c(=O)c(C#N)c1C	-4	0	-7	2	-3	.	.
COc1cc(OC)cc(-c2c(C#Cc3ccsc3)c3cc(-c4ccc(C(N)=O)cc4)ccc3n2C)c1	-4	40*	.	0	.	22	25
O=C1/C(=C/c2ccc(O)cc2)SC(=S)N1Cc1cccnc1	-9	77*	-11	1	7	7	-2
O=C1c2ccccc2-c2onc3ccc(NCCCn4ccnc4)c1c23	-18	49*	12	-14	-97	32	21
Cc1cc(C)cc(NC(=O)CSc2nc(N)c(NC(=O)c3cccs3)c(=O)[nH]2)c1	3	16	2	-2	14	.	.
CCOc1ccc(NC(=O)c2ccc(F)cc2F)cc1	7	10	3	0	-1	.	.
Cc1cc(C)c(C)c(C(=O)COC(=O)CNC(=O)CN2C(=O)c3ccccc3C2=O)c1C	4	22	13	3	-2	.	.
COCc1ccc(-c2ccc3c(c2)c(C#Cc2ccsc2)c(-c2cc(OC)cc(OC)c2)n3C)cc1	9	-5	.	2	.	.	.
CC1CC(C)(C)CC2(C1)NC(=O)N(CC(=O)N1CCN(S(=O)(=O)c3cccs3)CC1)C2=O (stereo not given)	-1	-4	.	-2	.	.	.
CC(=O)Nc1ccc2[nH]c(C)cc(=O)c2c1	-4	87*	11	-2	5	2	-5
O=c1[nH]c(/C=C\c2cccc(F)c2)nc(O)c1[N+](=O)[O-]	2	-2	1	1	17	.	.
CCOC(=O)C1(C)NC(c2cccc(C)c2)C2C(=O)N(c3ccccc3)C(=O)C21 (stereo not given)	3	+	-8	3	-11	11	1
O=C(NNC(=O)c1sccc1-n1cccc1)Nc1ccc(F)cc1	-1	-14	-3	-1	-3	.	.
O=S(=O)(NCCN1CCCC1)c1ccc(Br)cc1	-2	-1	8	-4	-8	.	.
Cc1cc(=O)oc2cc(OCC(=O)OCC(=O)Nc3c(C)n(C)n(-c4ccccc4)c3=O)ccc12	1	-4	-7	2	0	.	.
CCc1nn(CC(=O)N2CCN(C)CC2)c(=O)c2cccn12	1	36*	2	2	-13	-1	-8
O=C(CC(C(=O)O)c1ccc(Cl)cc1Cl)c1ccc(Cl)cc1 (stereo not given)	1	33*	7	3	5	-1	-3
CCn1c(CSc2nccn2C)nc2cc(C(=O)O)ccc21	1	38*	4	4	-5	28	16
NS(=O)(=O)c1ccc(CCNC(=O)c2cc(-c3ccc(Br)cc3)nc3ccccc23)cc1	-7	-3	5	4	-1	.	.
